Measured values reported in ChEMBL document CHEMBL2016521, “Preparation, gram-negative antibacterial activity, and hydrolytic stability of novel siderophore-conjugated monocarbam diols” (ACS Med Chem Lett, 2011).

Legend:
Pseudomonas aeruginosa [1] = experiment: Antibacterial activity against metallo-beta-lactamase producing Pseudomonas aeruginosa; assay type: functional
Serratia marcescens = experiment: Antimicrobial activity against Serratia marcescens; assay type: functional
[2] = Fraction unbound in mouse plasma at 1 uM by LC-MS/MS analysis; assay type: ADME, cell-free
[3] = tested on: Stenotrophomonas maltophilia; experiment: Antimicrobial activity against Stenotrophomonas maltophilia; assay type: functional
Pseudomonas aeruginosa [4] = experiment: Antibacterial activity against low inoculum imipenem-sensitive Pseudomonas aeruginosa isolate 1091-05 infected in sc dosed neutropenic-C3H/HeN mouse assessed as mouse survival administered 4 hrs post infection followed by BID dosing for two days measured on day 10; assay type: functional; conditions: isolate 1091-05, sc, read-out: PD50
[5] = Chemical stability of the compound in phosphate buffer at pH 6 at 1 uM after 24 hrs by HPLC analysis; assay type: physicochemical; conditions: pH 6, 24 h
In short: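 Hydrolytic stability of the β-lactam ring was measured in aqueous buffer at pH 6.0 and 37 °C.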

Klebsiella pneumoniae [6] = experiment: Antimicrobial activity against Klebsiella pneumoniae clinical isolate; assay type: functional
Klebsiella aerogenes = experiment: Antimicrobial activity against Enterobacter aerogenes; assay type: functional
Pseudomonas aeruginosa [7] = experiment: Antibacterial activity against imipenem-sensitive Pseudomonas aeruginosa isolate 1091-05 infected in sc dosed neutropenic-C3H/HeN mouse assessed as mouse survival administered 4 hrs post infection followed by BID dosing for two days measured on day 10; assay type: functional; conditions: isolate 1091-05, sc, read-out: PD50
Escherichia coli [8] = experiment: Antimicrobial activity against Escherichia coli clinical isolate; assay type: functional
Pseudomonas aeruginosa [9] = experiment: Antibacterial activity against Pseudomonas aeruginosa cystic fibrosis isolate; assay type: functional
Pseudomonas aeruginosa [10] = experiment: Antibacterial activity against Pseudomonas aeruginosa clinical isolate; assay type: functional
Klebsiella pneumoniae [11] = experiment: Antimicrobial activity against extended spectrum beta-lactamase-producing Klebsiella pneumoniae; assay type: functional
Pseudomonas aeruginosa [12] = experiment: Antibacterial activity against imipenem-sensitive Pseudomonas aeruginosa isolate 1091-05 infected in ip dosed SF-1 mouse assessed as survival of animal administered 0.5 and 4 hrs post infected measured on day 4; assay type: functional; conditions: isolate 1091-05, ip, read-out: PD50
Klebsiella pneumoniae [13] = experiment: Antimicrobial activity against carbapenemase-producing Klebsiella pneumoniae; assay type: functional
Pseudomonas aeruginosa [14] = experiment: Antibacterial activity against Pseudomonas aeruginosa isolate 1091-05; assay type: functional
Acinetobacter baumannii = experiment: Antibacterial activity against Acinetobacter baumannii AB-3167; assay type: functional
Citrobacter freundii = experiment: Antimicrobial activity against Citrobacter freundii; assay type: functional
[15] = Chemical stability of the compound in phosphate buffer at pH 8 assessed as drug degradation at 1 uM after 100 hrs by HPLC analysis; assay type: physicochemical; conditions: read-out: Drug degradation
In short: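 Hydrolytic β-lactam ring-opening was followed in aqueous buffer at pH 8.0 and 37 °C over a 100 h incubation. The read-out was percent degradation.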

Escherichia coli [16] = experiment: Antimicrobial activity against extended spectrum beta-lactamase-producing Escherichia coli; assay type: functional
Acinetobacter sp. = experiment: Antimicrobial activity against Acinetobacter sp.; assay type: functional
Escherichia coli [17] = experiment: Antimicrobial activity against CTX-M-positive extended spectrum beta-lactamase-producing Escherichia coli; assay type: functional
Pseudomonas aeruginosa [18] = experiment: Antibacterial activity against Pseudomonas aeruginosa; assay type: functional
Klebsiella pneumoniae [19] = experiment: Antibacterial activity against Klebsiella pneumoniae 1000-02; assay type: functional

SMILES: CC(C)(O/N=C(\C(=O)N[C@H]1CN(C(=O)[N-]S(=O)(=O)n2nc(-c3cc(=O)c(O)c[nH]3)n(C[C@@H](O)CO)c2=O)C1=O)c1csc(N)n1)C(=O)[O-].[Na+].[Na+]
- MIC50 (Pseudomonas aeruginosa [1]): 0.125 µg/mL
- MIC90 (Pseudomonas aeruginosa [1]): 0.5 µg/mL
- MIC50 (Serratia marcescens): 0.125 µg/mL
- MIC90 (Serratia marcescens): 0.5 µg/mL
- fraction unbound at 1 µM [2]: 0.46
- MIC50 [3]: 1 µg/mL
- MIC90 [3]: 2 µg/mL
- ED50 (Pseudomonas aeruginosa [4]): 6.9 mg/kg
- Stability [5]: Stable
- MIC50 (Klebsiella pneumoniae [6]): 0.5 µg/mL
- MIC90 (Klebsiella pneumoniae [6]): 8 µg/mL
- MIC50 (Klebsiella aerogenes): 0.125 µg/mL
- MIC90 (Klebsiella aerogenes): 0.25 µg/mL
- ED50 (Pseudomonas aeruginosa [7]): 20.6 mg/kg
- MIC50 (Escherichia coli [8]): 0.25 µg/mL
- MIC90 (Escherichia coli [8]): 2 µg/mL
- MIC50 (Pseudomonas aeruginosa [9]): 0.125 µg/mL
- MIC90 (Pseudomonas aeruginosa [9]): 0.5 µg/mL
- MIC50 (Pseudomonas aeruginosa [10]): 0.125 µg/mL
- MIC90 (Pseudomonas aeruginosa [10]): 0.5 µg/mL
- MIC50 (Klebsiella pneumoniae [11]): 0.5 µg/mL
- MIC90 (Klebsiella pneumoniae [11]): 8 µg/mL
- ED50 (Pseudomonas aeruginosa [12]): < 1 mg/kg
- MIC50 (Klebsiella pneumoniae [13]): 0.5 µg/mL
- MIC90 (Klebsiella pneumoniae [13]): 8 µg/mL
- MIC (Pseudomonas aeruginosa [14]): 0.125 µg/mL
- MIC (Acinetobacter baumannii): 0.5 µg/mL
- MIC50 (Citrobacter freundii): 0.5 µg/mL
- MIC90 (Citrobacter freundii): 2 µg/mL
- degraded at 100 h, 1 µM [15]: 50%
- MIC50 (Escherichia coli [16]): 0.25 µg/mL
- MIC90 (Escherichia coli [16]): 2 µg/mL
- MIC50 (Acinetobacter sp.): 16 µg/mL
- MIC90 (Acinetobacter sp.): > 64 µg/mL
- MIC50 (Escherichia coli [17]): 0.25 µg/mL
- MIC90 (Escherichia coli [17]): 2 µg/mL
- MIC90 (Pseudomonas aeruginosa [18]): 0.5 µg/mL
- MIC (Klebsiella pneumoniae [19]): 0.5 µg/mL
